# Target: Metabotropic glutamate receptor 1 (Rattus norvegicus, UniProt P23385)
# Assay: Agonist activity at rat mGlu1 receptor expressed in HEK293 cells by intracellular Ca2+ mobilization assay
# Format: functional, cell-based
# Settings: not given
# Sequence of Metabotropic glutamate receptor 1 (P23385 whole entry): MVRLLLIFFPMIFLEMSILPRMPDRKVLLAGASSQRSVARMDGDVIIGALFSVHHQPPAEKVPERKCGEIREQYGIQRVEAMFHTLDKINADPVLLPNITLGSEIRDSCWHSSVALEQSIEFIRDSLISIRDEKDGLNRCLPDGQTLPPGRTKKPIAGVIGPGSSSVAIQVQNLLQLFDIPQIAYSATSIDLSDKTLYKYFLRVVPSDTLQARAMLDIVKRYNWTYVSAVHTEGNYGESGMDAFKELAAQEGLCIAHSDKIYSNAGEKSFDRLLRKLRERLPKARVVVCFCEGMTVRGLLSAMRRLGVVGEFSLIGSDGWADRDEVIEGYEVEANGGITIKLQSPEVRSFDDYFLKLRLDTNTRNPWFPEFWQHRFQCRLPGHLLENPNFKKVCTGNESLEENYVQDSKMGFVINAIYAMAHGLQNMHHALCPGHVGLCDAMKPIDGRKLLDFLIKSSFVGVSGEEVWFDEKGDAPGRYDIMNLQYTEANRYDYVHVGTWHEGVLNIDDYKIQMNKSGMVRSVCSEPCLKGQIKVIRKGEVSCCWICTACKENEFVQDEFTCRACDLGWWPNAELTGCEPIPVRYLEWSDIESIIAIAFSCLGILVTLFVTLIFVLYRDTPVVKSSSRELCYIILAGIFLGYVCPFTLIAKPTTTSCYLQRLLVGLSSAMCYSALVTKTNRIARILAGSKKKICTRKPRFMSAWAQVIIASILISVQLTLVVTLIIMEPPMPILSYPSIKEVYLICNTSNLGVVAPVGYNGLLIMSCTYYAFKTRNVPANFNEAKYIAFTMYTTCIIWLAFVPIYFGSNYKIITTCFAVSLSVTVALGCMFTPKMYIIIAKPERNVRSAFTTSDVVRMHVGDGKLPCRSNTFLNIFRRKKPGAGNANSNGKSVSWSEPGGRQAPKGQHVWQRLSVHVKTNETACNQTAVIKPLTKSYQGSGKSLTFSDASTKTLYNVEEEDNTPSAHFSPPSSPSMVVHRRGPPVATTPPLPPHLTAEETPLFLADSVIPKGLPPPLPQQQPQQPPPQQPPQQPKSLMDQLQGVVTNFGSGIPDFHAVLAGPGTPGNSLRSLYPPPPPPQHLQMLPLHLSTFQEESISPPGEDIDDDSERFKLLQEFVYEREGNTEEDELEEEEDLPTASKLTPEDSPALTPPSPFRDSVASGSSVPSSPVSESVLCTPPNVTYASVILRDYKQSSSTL
row,Compound,EC50 [µM]
1,N#CCC[C@H](C[C@H](N)C(=O)O)C(=O)O,> 1000
2,CC[C@H](C[C@H](N)C(=O)O)C(=O)O,> 1000
3,NC(=O)CC[C@H](C[C@H](N)C(=O)O)C(=O)O,> 1000
4,N[C@@H](C[C@@H](CC(=O)O)C(=O)O)C(=O)O,> 1000

# The remaining lines, values ahead:
row,EC50 [µM],Compound
1,> 1000,CNC(=O)CC[C@H](C[C@H](N)C(=O)O)C(=O)O
2,> 1000,NCC[C@H](C[C@H](N)C(=O)O)C(=O)O
3,> 1000,CN(O)C(=O)CC[C@H](C[C@H](N)C(=O)O)C(=O)O
4,> 1000,CCC[C@H](C[C@H](N)C(=O)O)C(=O)O
5,> 1000,N[C@@H](C[C@@H](CCC(=O)NO)C(=O)O)C(=O)O

# Target: T1, Metabotropic glutamate receptor 2 (Rattus norvegicus, UniProt P31421)
# Assay: Agonist activity at rat mGlu2 receptor by FRET based mGlu sensor assay
# Settings: not given
# Procedure, shortened: (§1)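 Receptor carried an N-terminal SNAP-tag and was transfected into HEK293 cells. At 24 h, surface receptors were labelled for 1 h with 100 nM SNAP-Lumi4-Tb (donor) and 60 nM SNAP Green (acceptor), washed three times, then drug was added. Time-resolved FRET was recorded at 520 nm, at least in duplicate.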
# T1 sequence (P31421 whole entry): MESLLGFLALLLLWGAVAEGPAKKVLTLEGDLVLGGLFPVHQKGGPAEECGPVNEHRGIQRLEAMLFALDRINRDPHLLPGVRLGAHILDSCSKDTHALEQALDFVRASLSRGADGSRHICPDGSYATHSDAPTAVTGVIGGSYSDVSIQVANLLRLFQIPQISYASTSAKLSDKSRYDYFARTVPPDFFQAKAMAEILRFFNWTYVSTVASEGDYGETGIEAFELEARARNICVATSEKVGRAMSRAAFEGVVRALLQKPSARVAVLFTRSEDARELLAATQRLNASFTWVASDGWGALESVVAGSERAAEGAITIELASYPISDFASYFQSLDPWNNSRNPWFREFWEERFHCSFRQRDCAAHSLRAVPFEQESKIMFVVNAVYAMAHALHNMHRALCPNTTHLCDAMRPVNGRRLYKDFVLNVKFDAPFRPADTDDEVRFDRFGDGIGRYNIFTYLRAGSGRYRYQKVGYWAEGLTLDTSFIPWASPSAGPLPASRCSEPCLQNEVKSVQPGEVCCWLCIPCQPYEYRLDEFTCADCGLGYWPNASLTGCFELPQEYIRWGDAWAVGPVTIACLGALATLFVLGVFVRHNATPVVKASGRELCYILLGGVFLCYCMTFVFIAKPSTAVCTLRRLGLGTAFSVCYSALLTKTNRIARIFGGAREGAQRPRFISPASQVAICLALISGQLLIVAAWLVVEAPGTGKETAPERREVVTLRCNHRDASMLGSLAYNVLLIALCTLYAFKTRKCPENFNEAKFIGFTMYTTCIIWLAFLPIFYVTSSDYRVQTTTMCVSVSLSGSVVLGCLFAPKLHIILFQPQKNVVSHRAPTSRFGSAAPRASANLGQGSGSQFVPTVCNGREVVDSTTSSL
row,Compound,EC50 [µM]
1,N[C@H](C(=O)O)C1[C@@H](C(=O)O)[C@@H]1C(=O)O (stereo partly specified),0.35

# Target: T1, Metabotropic glutamate receptor 2
# Assay: Agonist activity at rat mGlu2 receptor expressed in HEK293 cells by [35S]GTP-gamma binding assay
# Format: cell-based
# Settings: read-out: EC50
row,Compound,EC50 [µM]
1,N#CCC[C@H](C[C@H](N)C(=O)O)C(=O)O,> 1000
2,CC[C@H](C[C@H](N)C(=O)O)C(=O)O,> 1000
3,NC(=O)CC[C@H](C[C@H](N)C(=O)O)C(=O)O,> 1000
4,N[C@@H](C[C@@H](CC(=O)O)C(=O)O)C(=O)O,> 1000

# Next, values leading:
row,EC50 [µM],Compound
1,> 1000,CNC(=O)CC[C@H](C[C@H](N)C(=O)O)C(=O)O
2,> 1000,NCC[C@H](C[C@H](N)C(=O)O)C(=O)O
3,> 1000,CN(O)C(=O)CC[C@H](C[C@H](N)C(=O)O)C(=O)O
4,> 1000,CCC[C@H](C[C@H](N)C(=O)O)C(=O)O
5,> 1000,N[C@@H](C[C@@H](CCC(=O)NO)C(=O)O)C(=O)O

# Target: Metabotropic glutamate receptor 5 (Rattus norvegicus, UniProt P31424)
# Assay: Agonist activity at rat mGlu5 receptor expressed in HEK293 cells by intracellular Ca2+ mobilization assay
# Format: functional, cell-based
# Settings: not given
row,Compound,EC50 [µM]
1,N#CCC[C@H](C[C@H](N)C(=O)O)C(=O)O,> 1000
2,NC(=O)CC[C@H](C[C@H](N)C(=O)O)C(=O)O,> 1000
3,N[C@@H](C[C@@H](CC(=O)O)C(=O)O)C(=O)O,> 1000

# Results, then the compound that gave them:
row,EC50 [µM],Compound
1,> 1000,CNC(=O)CC[C@H](C[C@H](N)C(=O)O)C(=O)O
2,> 1000,NCC[C@H](C[C@H](N)C(=O)O)C(=O)O
3,> 1000,CN(O)C(=O)CC[C@H](C[C@H](N)C(=O)O)C(=O)O
4,> 1000,N[C@@H](C[C@@H](CCC(=O)NO)C(=O)O)C(=O)O

# Target: Metabotropic glutamate receptor 7 (Homo sapiens, UniProt Q14831)
# Assay: Agonist activity at human mGlu7 receptor expressed in HEK293 assessed as inhibition of forskolin stimulated cAMP production
# Format: functional, cell-based
# Settings: not given
# Sequence of Metabotropic glutamate receptor 7 (Q14831 whole entry): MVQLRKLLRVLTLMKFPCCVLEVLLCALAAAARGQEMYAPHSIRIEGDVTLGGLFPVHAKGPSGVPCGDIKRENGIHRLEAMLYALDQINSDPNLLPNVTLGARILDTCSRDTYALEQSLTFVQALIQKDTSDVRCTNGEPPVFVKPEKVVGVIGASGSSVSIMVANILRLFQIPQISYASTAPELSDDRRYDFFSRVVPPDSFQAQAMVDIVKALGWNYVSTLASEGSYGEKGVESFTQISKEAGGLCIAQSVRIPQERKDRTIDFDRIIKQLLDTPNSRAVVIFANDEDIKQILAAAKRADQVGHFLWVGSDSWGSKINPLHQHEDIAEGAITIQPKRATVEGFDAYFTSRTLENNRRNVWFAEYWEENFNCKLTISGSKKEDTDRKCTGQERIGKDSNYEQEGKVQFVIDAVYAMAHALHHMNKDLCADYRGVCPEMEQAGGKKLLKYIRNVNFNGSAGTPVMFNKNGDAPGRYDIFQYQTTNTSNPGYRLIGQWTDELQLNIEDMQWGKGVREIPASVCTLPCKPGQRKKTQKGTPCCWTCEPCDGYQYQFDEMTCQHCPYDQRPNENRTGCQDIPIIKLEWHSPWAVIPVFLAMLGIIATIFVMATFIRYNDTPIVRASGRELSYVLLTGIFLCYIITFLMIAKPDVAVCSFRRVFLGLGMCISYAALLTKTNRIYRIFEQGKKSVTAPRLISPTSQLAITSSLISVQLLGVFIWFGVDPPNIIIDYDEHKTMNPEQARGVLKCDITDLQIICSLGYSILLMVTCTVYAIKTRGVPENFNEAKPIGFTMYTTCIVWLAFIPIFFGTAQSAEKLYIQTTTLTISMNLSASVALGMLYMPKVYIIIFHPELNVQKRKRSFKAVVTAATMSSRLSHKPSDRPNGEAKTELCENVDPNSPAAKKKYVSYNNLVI
row,Compound,EC50 [µM]
1,N#CCC[C@H](C[C@H](N)C(=O)O)C(=O)O,> 1000
2,N[C@@H](C[C@@H](CC(=O)O)C(=O)O)C(=O)O,> 1000

# Other lines, results leading:
row,EC50 [µM],Compound
1,> 1000,NCC[C@H](C[C@H](N)C(=O)O)C(=O)O
2,> 1000,CN(O)C(=O)CC[C@H](C[C@H](N)C(=O)O)C(=O)O
3,> 1000,N[C@@H](C[C@@H](CCC(=O)NO)C(=O)O)C(=O)O

# Target: T2, Metabotropic glutamate receptor 3 (Rattus norvegicus, UniProt P31422)
# Assay: Agonist activity at rat mGlu3 receptor expressed in HEK293 cells by [35S]GTP-gamma binding assay
# Format: cell-based
# Settings: not given
# T2 sequence (P31422 whole entry): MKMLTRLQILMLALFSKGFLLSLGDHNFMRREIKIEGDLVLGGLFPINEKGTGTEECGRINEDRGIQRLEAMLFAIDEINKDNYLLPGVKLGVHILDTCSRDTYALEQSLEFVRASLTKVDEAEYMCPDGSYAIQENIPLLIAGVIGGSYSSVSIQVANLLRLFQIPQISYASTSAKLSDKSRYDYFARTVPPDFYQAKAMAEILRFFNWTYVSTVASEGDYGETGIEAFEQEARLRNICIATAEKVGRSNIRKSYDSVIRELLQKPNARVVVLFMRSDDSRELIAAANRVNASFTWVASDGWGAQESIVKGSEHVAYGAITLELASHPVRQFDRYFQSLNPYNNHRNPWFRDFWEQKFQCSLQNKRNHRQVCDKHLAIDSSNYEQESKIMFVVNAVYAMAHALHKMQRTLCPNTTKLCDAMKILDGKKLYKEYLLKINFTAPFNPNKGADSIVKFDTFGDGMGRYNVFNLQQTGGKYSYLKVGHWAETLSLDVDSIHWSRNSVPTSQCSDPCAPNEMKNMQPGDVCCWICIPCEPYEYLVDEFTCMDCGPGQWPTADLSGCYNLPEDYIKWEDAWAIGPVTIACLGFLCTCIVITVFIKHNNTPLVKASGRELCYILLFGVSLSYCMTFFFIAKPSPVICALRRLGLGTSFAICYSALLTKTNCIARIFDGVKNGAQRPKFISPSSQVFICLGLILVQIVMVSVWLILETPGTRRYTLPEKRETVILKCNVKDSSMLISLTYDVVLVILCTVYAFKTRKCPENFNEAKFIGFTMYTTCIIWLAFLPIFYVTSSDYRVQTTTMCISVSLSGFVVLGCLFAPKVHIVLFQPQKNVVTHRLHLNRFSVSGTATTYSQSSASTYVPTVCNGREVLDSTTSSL
row,Compound,EC50 [µM]
1,N#CCC[C@H](C[C@H](N)C(=O)O)C(=O)O,> 1000
2,N[C@@H](C[C@@H](CC(=O)O)C(=O)O)C(=O)O,> 1000

# Next, values leading:
row,EC50 [µM],Compound
1,> 1000,NCC[C@H](C[C@H](N)C(=O)O)C(=O)O
2,> 1000,CN(O)C(=O)CC[C@H](C[C@H](N)C(=O)O)C(=O)O
3,> 1000,N[C@@H](C[C@@H](CCC(=O)NO)C(=O)O)C(=O)O

# Target: Metabotropic glutamate receptor 4 (Rattus norvegicus, UniProt P31423)
# Assay: Agonist activity at rat mGlu4 receptor expressed in HEK293 cells assessed as inhibition of forskolin stimulated cAMP production
# Format: functional, cell-based
# Settings: not given
# Sequence of Metabotropic glutamate receptor 4 (P31423 whole entry): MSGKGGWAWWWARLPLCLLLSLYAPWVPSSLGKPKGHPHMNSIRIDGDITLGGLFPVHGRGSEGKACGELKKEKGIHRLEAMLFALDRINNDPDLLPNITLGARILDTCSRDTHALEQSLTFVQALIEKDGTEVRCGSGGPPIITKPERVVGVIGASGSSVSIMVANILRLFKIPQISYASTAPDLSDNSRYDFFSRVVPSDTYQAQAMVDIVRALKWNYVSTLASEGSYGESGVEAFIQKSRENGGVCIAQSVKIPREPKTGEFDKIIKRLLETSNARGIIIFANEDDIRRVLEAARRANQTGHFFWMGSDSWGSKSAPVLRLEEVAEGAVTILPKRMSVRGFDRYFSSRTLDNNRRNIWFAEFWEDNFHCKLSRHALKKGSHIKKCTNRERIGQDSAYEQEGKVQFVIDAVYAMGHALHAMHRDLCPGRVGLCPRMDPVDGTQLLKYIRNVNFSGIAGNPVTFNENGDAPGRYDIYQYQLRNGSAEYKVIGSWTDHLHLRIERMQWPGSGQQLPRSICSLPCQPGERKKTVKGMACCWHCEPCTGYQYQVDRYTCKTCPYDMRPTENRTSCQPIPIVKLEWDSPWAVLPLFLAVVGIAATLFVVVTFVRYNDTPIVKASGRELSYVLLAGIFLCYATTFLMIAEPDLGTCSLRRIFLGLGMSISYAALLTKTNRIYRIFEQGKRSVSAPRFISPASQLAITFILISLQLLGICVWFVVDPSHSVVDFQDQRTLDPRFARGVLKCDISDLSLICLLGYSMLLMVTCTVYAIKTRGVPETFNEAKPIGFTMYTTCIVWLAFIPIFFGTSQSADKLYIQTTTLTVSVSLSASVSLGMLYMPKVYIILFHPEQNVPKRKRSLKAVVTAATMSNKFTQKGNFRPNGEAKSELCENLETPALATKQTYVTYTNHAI
row,Compound,EC50 [µM]
1,N#CCC[C@H](C[C@H](N)C(=O)O)C(=O)O,> 1000
2,CC[C@H](C[C@H](N)C(=O)O)C(=O)O,> 1000
3,NC(=O)CC[C@H](C[C@H](N)C(=O)O)C(=O)O,> 1000
4,N[C@@H](C[C@@H](CC(=O)O)C(=O)O)C(=O)O,> 1000

# Second part, the compound after the results:
row,EC50 [µM],Compound
1,> 1000,CNC(=O)CC[C@H](C[C@H](N)C(=O)O)C(=O)O
2,> 1000,NCC[C@H](C[C@H](N)C(=O)O)C(=O)O
3,> 1000,CN(O)C(=O)CC[C@H](C[C@H](N)C(=O)O)C(=O)O
4,> 1000,CCC[C@H](C[C@H](N)C(=O)O)C(=O)O
5,> 1000,N[C@@H](C[C@@H](CCC(=O)NO)C(=O)O)C(=O)O

# Target: T2, Metabotropic glutamate receptor 3
# Assay: Agonist activity at rat mGlu3 receptor by FRET based mGlu sensor assay
# Settings: not given
# Procedure, shortened: as §1, with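 “duplicate. EC50 ± SEM came from n = 4−6 experiments.” for “duplicate.”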
row,Compound,EC50 [µM]
1,N[C@H](C(=O)O)C1[C@@H](C(=O)O)[C@@H]1C(=O)O (stereo partly specified),0.08
